Screening data: PubChem BioAssay, Johns Hopkins Ion Channel Center
Hits are enriched below; roughly 3.8% of the tested compounds scored in any of these assays.
KCNK9 block: blocks the human KCNK9 two-pore domain potassium channel; AID 488922; Q9NPC2; hit rate 1.2% among 310,000; HEK293 KCNK9, FluxOR thallium flux fluorescence; active compounds read low; B-score at 10 µM;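 active = ratio B-score over 3 SD below the library mean, with starting fluorescence within 5 SD of its mean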;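 note: negative B-score means less thallium flux so channel inhibition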
KCNQ1 inh: blocks the human KCNQ1 potassium channel. CHO-K1 KCNQ1, FluxOR thallium flux fluorescence; active compounds read high. P51787. hit rate 1.3% among 310,000. B-score at 10 µM;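 active = compounds whose thallium flux B-score, printed positive for inhibition, exceeds three library SD while starting fluorescence stays within three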;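 note: channel opened by potassium depolarization with thallium stimulus after 20 min compound exposure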
Kir21 inh: blocks the mouse Kir2.1 inward-rectifier potassium channel; HEK293-Kir2.1, FluxOR thallium flux fluorescence; active compounds read low; B-score at 10 µM; hit rate 0.85% among 310,000; AID 1672;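 active = fluorescence ratio B-score at or below minus 3 SD of library scores, with starting-brightness B-score within 2 SD, cut at about -4.2 in these data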;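 note: channel flux triggered by added potassium and thallium sulfate stimulus; B-score of peak minus minimum fluorescence over baseline after thallium stimulus; more negative B-score means stronger Kir2.1 block with less thallium influx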
hERG rescue: hERG (human) protection from proarrhythmic block; CHO-hERG, FluxOR thallium flux, dofetilide IC70 present; activation (rescue from dofetilide block), less the hit threshold, % at 10 µM; hit rate 0.51% among 310,000;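 active = activation above the mean of controls blocked by dofetilide plus 5 SD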;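 note: thallium influx through hERG after potassium depolarization seen as dye fluorescence rise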
KCNQ1 act: potentiators or activators of human KCNQ1 potassium channel | P51787 | CHO-K1 KCNQ1, thallium flux FluxOR fluorescence; active compounds read high | B-score at 10 µM | hit rate 0.35% among 310,000 | AID 2648;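 active = fluorescence ratio B-score, a plate-corrected score, at least three library SD, with initial intensity B-score within 5 SD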
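Medium – assay buffer, equal DMSO in all wells · Material – CHO-K1 cell line with stable KCNQ1 potassium channel expression · Signal – kinetic FluxOR thallium fluorescence, 10-s 1-Hz baseline, 110-s post-stimulus read · Compound – single concentration per compound, DMSO matched to controls · Schedule – 37 °C overnight plating, 90-min dark dye load, 20-min compound pretreatment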
KCNK3 block: human KCNK3 channel inhibition, primary screen; O14649; CHO-KCNK3 thallium flux, FluxOR fluorescence; active compounds read low; B-score at 10 µM; hit rate 0.84% among 340,000;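 active = B-score under library mean minus 4 SD, starting fluorescence ratio at most library mean plus 5 SD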;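 note: more negative B-score means stronger inhibition of thallium flux through KCNK3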
Target sequence (O14649 whole entry, looked up): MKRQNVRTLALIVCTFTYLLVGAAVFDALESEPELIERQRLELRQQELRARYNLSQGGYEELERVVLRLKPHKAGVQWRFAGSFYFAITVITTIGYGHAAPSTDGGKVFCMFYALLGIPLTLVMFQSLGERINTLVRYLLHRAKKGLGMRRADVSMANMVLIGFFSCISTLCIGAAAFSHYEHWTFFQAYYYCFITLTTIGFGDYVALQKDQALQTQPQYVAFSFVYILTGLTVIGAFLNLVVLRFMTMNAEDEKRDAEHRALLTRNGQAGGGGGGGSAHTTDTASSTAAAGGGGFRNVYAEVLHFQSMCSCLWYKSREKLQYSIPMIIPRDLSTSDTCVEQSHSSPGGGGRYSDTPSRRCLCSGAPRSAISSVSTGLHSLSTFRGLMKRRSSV
An asterisk follows results filed as active; i = inactive; / = no result given.

SMILES | KCNK9 block | KCNQ1 inh | Kir21 inh | hERG rescue | KCNQ1 act | KCNK3 block
N#C/C(=C(/O)c1ccccc1F)c1nc2cc(C(F)(F)F)ccc2s1 | i | i | -1.92 | -15.9 | i | i
CCC(C)(C)n1nnnc1C(c1cc2ccc(C)cc2[nH]c1=O)N(Cc1cccnc1)Cc1ccco1 (stereo not drawn) | i | i | 0.16 | -1.2 | i | i
Cc1cc(NC(=O)CSc2nc3ccccc3n2CCC#N)no1 | i | i | 0.41 | 4.9* | i | i
CC[n+]1c(C=C2C=C(C)OC(C)=C2)sc2ccccc21 | i | 10* | -3.31 | -31.2 | i | i
COC(=O)c1ccc(CN2CCN(CCC(C)C)C(CCO)C2)cc1 (stereo not drawn) | i | 6* | -0.27 | -18.4 | i | i
CCC(c1nnnn1CCc1ccccc1)N(Cc1ccco1)Cc1cc2c(C)ccc(C)c2[nH]c1=O (stereo not drawn) | -7.32* | i | -6.54e-16 | -9.1 | i | i
NC(=O)c1ccccc1NC(=O)/C=C/C(=O)O | i | i | -0.02 | 15.3* | i | i
Cn1c(N)c(C(=O)COC(=O)c2ccccc2C(=O)c2ccc(Cl)c([N+](=O)[O-])c2)c(=O)n(C)c1=O | / | / | / | / | / | i
Cc1nn(CCc2nn[nH]n2)c2nc(-c3ccc(C4CCCCC4)cc3)cc(C(F)(F)F)c12 | i | i | 2.49 | -16.2 | 50* | i
O=C(Nc1nc2n(n1)C(c1ccc(Cl)cc1)CC(c1ccc(Cl)cc1)N2)c1ccco1 (stereo not drawn) | -7.68* | i | -0.04 | -9.7 | i | /
C=CCn1c(SC/C=C/c2ccccc2)nnc1-c1sc(N)nc1C | i | i | -5.7* | -9.5 | i | i
O=C(COc1ccc(Cl)cc1)N(Cc1ccccc1)c1nc(-c2ccccc2)cs1 | i | i | -2.41 | -13.3 | i | i
COc1cc(OC)c(OC)cc1CNCCNC(=O)c1ccco1 | i | i | -0.1 | -2.7 | i | i
CCn1c(SCC(=O)N/N=C/c2c[nH]c3ccccc23)nnc1-c1ccc(C(C)(C)C)cc1 | i | i | -2.36 | -2.5 | i | i
O=C(Nc1nc2cc3c(cc2s1)OCO3)c1ccco1 | i | i | 0.13 | -7.4 | i | i
COC(=O)c1nccnc1C(=O)Nc1ccccc1N1CCOCC1 | i | i | 0.02 | -1.2 | i | i
O=C1CC(C(=O)Nc2cccc3ccccc23)C2(CCCC2)O1 (stereo not drawn) | i | i | -2.15 | 7.8* | i | i
Cc1ccc2c(c1)[nH]c1c(N3CCN(Cc4ccccc4)CC3)ncnc12 | i | i | -0.07 | -25.0 | i | i
Cc1ccc(NC(=O)CN2CCc3cc4c(cc3C2)OCCCO4)cc1 | i | i | 0.36 | -8.3 | i | i
CCOc1cc2c(cc1OCC)CN(C(=O)c1cccc(S(=O)(=O)N3CCCC3)c1)CC2 | / | / | / | / | / | -9.85*
CC/C(=C/c1sc2ccccc2[n+]1CC)SC | i | i | -0.16 | -2.3 | i | i
CCOc1ccc(CCNC(=O)COC(=O)CCC(=O)c2cccs2)cc1OCC | i | i | -5.34* | -5.9 | i | i
Nc1c(C(=O)NCC2CCCO2)sc2nc3c(c(-c4ccco4)c12)CC/C3=C\c1ccco1 (stereo not drawn) | / | / | / | / | / | -12.1*
O=C(c1ccc2c(c1)OCO2)C1CCCN(Cc2cc(F)ccc2-n2cccn2)C1 (stereo not drawn) | i | i | 0.84 | -15.9 | i | i
Cc1ccc(-c2nc(COC(=O)C3=NN(c4ccccc4)C(=O)CC3)cs2)cc1 | / | / | / | / | / | i
SMILES | KCNK9 block | KCNQ1 inh | Kir21 inh | hERG rescue | KCNQ1 act | KCNK3 block
CCC(=O)N(CC)C1=C(O)c2ccccc2C(=O)C1=O | i | i | -4.56* | -8.1 | i | i
Clc1cnc(N/N=C/c2cccs2)c(Cl)c1 | i | 6* | -0.54 | -13.1 | i | i
COc1ccc(C)cc1S(=O)(=O)N1CCc2ccccc2C1 | i | i | -4.26* | -7.0 | i | i
COc1ccccc1N1CN(S(=O)(=O)c2ccc(C)cc2)c2nc3ccccc3nc21 | / | / | / | / | / | -9.9*
O=C(Nc1nc(=O)c2ccccc2s1)c1ccc(F)cc1 | i | i | 0.82 | -3.1 | 23* | i
CCOC(=O)c1c(N)sn(-c2ccccc2)c1=S | i | i | 0.84 | -4.1 | i | i
CCOc1ccc(S(=O)(=O)Nc2nc3ccccc3nc2Nc2ccc(N3CCOCC3)cc2)cc1 | i | i | -4.38 | -5.1 | i | i
COc1cc(/C=C2/OC(=O)c3cc([N+](=O)[O-])ccc32)cc(OC)c1OC | i | i | 2.17 | 10.8* | i | i
CCC(Oc1ccccc1)C(=O)Nc1ccc(-c2nnc(-c3ccco3)o2)cc1 (stereo not drawn) | -7.3* | i | 0.03 | -9.2 | i | i
COC(=O)CCC(=O)NNC(=O)C1CC1(c1ccccc1)c1ccccc1 (stereo not drawn) | i | i | 0.43 | -11.2 | i | i
Cc1c(C)c(C)c(S(=O)(=O)N2CCSCC2)c(C)c1C | i | i | 1.43 | -7.1 | i | i
COc1ccccc1NS(=O)(=O)c1ccc(C)c(NC(=O)c2c(C)noc2C)c1 | / | / | / | / | / | i
Cc1nnnn1/C(=C\c1ccccc1)C(=O)OCC(=O)Nc1ccc(Cl)cc1F | i | i | -7.29* | -12.9 | 7* | i
CCC(c1nnnn1CCc1ccccc1)N(Cc1ccco1)Cc1cc2cc(C)cc(C)c2[nH]c1=O (stereo not drawn) | i | i | -0.34 | -7.0 | i | i
COc1ccc(C)cc1-n1nnnc1SCC(=O)NC1CCS(=O)(=O)C1 (stereo not drawn) | / | / | / | / | / | i
COc1ccc2[nH]c3c(N4CC(C)OC(C)C4)ncnc3c2c1 (stereo not drawn) | i | i | 2.54 | -11.2 | i | /
O=[N+]([O-])c1ccc(C2=NN(c3ccccc3)C(c3ccco3)C2)cc1 (stereo not drawn) | i | 8* | -12.1 | -30.9 | i | i
O=[N+]([O-])c1cccc(CSc2nnc(Cc3ccccc3)n2-c2ccc(F)cc2)c1 | i | i | -5.78* | -7.9 | i | i
CCc1nnc(NC(=O)c2cccc(S(=O)(=O)N3CCN(c4ccccc4)CC3)c2)s1 | i | i | 1.15 | 5.5* | i | i
N#CC1c2ccccc2C=CN1C(=O)N(c1ccccc1)c1ccccc1 (stereo not drawn) | / | / | / | / | / | i
COc1ccccc1CN(C)C(=O)c1sccc1-c1ccccc1 | i | i | -5.42* | -10.2 | i | i
Cc1ccc([N+](=O)[O-])cc1N=Nc1c(-c2ccc([N+](=O)[O-])cc2)[nH]n(C(N)=S)c1=O | i | 7* | 1.27 | -24.8 | i | i
